Entries after “also recorded” stand apart in the source; their conditions may differ. Ends that are not written are not given here. * marks the point of attachment. Biotin = O=C1N[C@H]2[C@H](CS[C@H]2CCCCC(=O)*)N1
What was measured:
ANT [1] = biological target: T1, ANT (Rattus norvegicus, UniProt Q05962); experiment: Plasmon resonance; format: binding; details: for binding affinity for ANT (in words): surface plasmon resonance, purified detergent-solubilized ANT; for sensorgram: increase of binding as a function of time: plasmon resonance, association and dissociation phase, Fig. 1 A
T1 sequence (Q05962 1-298): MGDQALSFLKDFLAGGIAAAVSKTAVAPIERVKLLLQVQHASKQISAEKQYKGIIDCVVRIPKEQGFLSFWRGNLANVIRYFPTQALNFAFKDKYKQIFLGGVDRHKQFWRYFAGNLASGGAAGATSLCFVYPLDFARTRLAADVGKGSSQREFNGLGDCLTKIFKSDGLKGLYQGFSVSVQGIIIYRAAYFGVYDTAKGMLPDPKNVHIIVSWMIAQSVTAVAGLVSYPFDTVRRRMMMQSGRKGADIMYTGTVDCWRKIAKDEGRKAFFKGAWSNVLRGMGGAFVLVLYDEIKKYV

[2] = biological target: biotin–Vpr52-96 (synthetic peptide, COOH-terminal moiety of HIV-1 viral protein R) (HIV-1) (UniProt P69726); experiment: SPR
[3] = tested on: purified mitochondria, inner membrane; experiment: Respirometry: NADH-dependent oxygen consumption; format: biochemical, mouse; details: Bcl-2 0.8 μM pretreated 10 min; other agents added; Fig. 5 A, 6 B
Summary of the method: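 Oxygen uptake was recorded by Clark electrode at 37°C (mannitol/KCl/MgCl2/BSA/KH2PO4 medium, pH 7.4) after 2 mM NADH and 1 μM peptide, with rotenone added to test sensitivity; rates are in nmol O2/min/mg protein. For inhibitor tests, mitochondria were pretreated 10 min with 0.8 μM Bcl-2 or 10 μM BA before succinate plus CCCP or NADH. In the kinetics, 15 μM cytochrome c oxidation was followed in parallel, with 100% set by 2.5 mM laurylmaltoside.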

[4] = tested on: purified mitochondria (ΔΨm); experiment: ΔΨm dissipation in purified mitochondria, effect of inhibitors; format: biochemical, mouse; details: for protection against Vpr-induced inner MMP (in words): purified mitochondria, Fig. 6 B–E
[5] = Binding of FITC–Vpr52-96 to purified mitochondria; set-up: species or system mouse; details: for effect on binding of Vpr52-96 to purified mitochondria: 10 min preincubation with inhibitors, Fig. 7 B
ANT proteoliposomes [6] = experiment: Pore-opening assay: 4-MUP release from ANT proteoliposomes; format: biochemical, rat; details: peptides 1 μM, 60 min, Atr 200 μM = 100%, Fig. 2 C
Summary of the method: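 ANT purified from rat heart mitochondria, reconstituted into PC/cardiolipin liposomes, sonicated on ice with 1 mM 4-MUP/10 mM KCl, gel-filtered. Diluted in 10 mM Hepes, 125 mM saccharose pH 7.4, peptide 1 h RT; inhibitors added 30 min earlier. Alkaline phosphatase (0.5 mM MgCl2) 15 min 37°C, stopped at pH 10. 4-MU fluorescence 360/450 nm. Release = % of atractyloside response after untreated background subtraction; n = 3, SD.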

[7] = tested on: purified mitochondria (respiratory control); experiment: Respiratory control; format: biochemical, mouse; details: 1 μM Vpr-derived peptides, 10 min
Summary of the method: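 Clark-electrode oxygraphy at 37°C in 0.3 M mannitol, 10 mM KCl, 5 mM MgCl2, 1 mg/ml BSA, 10 mM KH2PO4, pH 7.4. Purified mitochondria were pretreated 10 min with 1 μM peptide; succinate oxidation was followed with sequential ADP, oligomycin and CCCP additions. Mean of three determinations.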

COS cells = experiment: ΔΨm dissipation in microinjected COS cells; format: cell-based
Summary of the method: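 COS cells grown in DMEM Glutamax with Hepes, antibiotics and 10% FCS on a premarked coverslip area (>200 cells per experiment). Cells were injected into the cytoplasm (200 hPa, 0.5 s) with PBS pH 7.2, recombinant human Bcl-2 (residues 1–218; 10 μM in the injection solution) or 2 μM König's polyanion.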

ANT [8] = details: ref 8 26 28 40; cited from earlier work
VDAC = details: sucrose or cytochrome c, in vitro; ref 9 44; cited from earlier work
ANT [9] = biological target: T1, ANT; experiment: Planar lipid bilayers, single channel level, Vpr52-96 plus ANT; format: biochemical; details: +75 mV
Summary of the method: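 Rat heart mitochondrial ANT, purified via subtilisin treatment, Triton X-100 solubilization, hydroxyapatite and SP column (0–1 M NaCl). Proteins held 30 min RT with 1 mM CaCl2, 40 μM atractyloside or control electrolyte, mixed with dried lipid (60 μg protein/mg lipid), detergent removed by beads. Tip-dip bilayers, symmetric 100 mM KCl, 2 mM MgCl2, 10 mM Hepes pH 7.4.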

isolated mitochondria = experiment: Ultrastructure: swelling of isolated mitochondria; format: biochemical, mouse; details: Fig. 6 C
ANT proteoliposomes [10] = experiment: Binding of FITC-labeled Vpr52-96 to ANT proteoliposomes; set-up: species or system rat; details: FITC–Vpr52-96 (2 μM in Fig. 2 B); BA 50 μM; Bcl-2 800 nM preincubated (Fig. 8 B)
Summary of the method: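 ANT was purified from rat heart mitochondria (Triton X-100 extraction, hydroxyapatite, then cation-exchange with a 0–1 M NaCl gradient) and reconstituted at 0.1 mg/ml into phosphatidylcholine/cardiolipin liposomes, then dialysed overnight at 4°C. Proteoliposomes were exposed 30 min to FITC-peptide in 125 mM sucrose/10 mM Hepes pH 7.4, ultracentrifuged (290,000 g, 45 min, 10°C) and read by flow cytometry. Inhibitors were preincubated and washed out; mean ± SD, n = 3.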

Vpr52-96–ANT interaction = format: binding, rat; details: native purified ANT; Fig. 8 A; X ± SD, n = 3
recombinant VDAC = experiment: Plasmon resonance: binding to recombinant VDAC; details: control experiments, VDAC concentrations up to 10 μM
ANT [11] = experiment: Affinity purification of ANT by biotinylated Vpr52-96 and immunoblot; format: binding, mouse; details: Fig. 7 C

## biotin–Vpr52-96: NH2-terminally biotinylated Vpr52-96 (Biotin-DTWAGVEAIIRILQQLLFIHFRIGCRHSRIGVTRQRRARNGASRS)
ANT [1]
  binding affinity for ANT (in words): affinity in the nanomolar range

## adenine nucleotide translocator (ANT) purified from rat heart mitochondria (from UniProt Q05962 1-298) (natural protein)
[2]
  Kd: 9.7 nM

## C=C(C)[C@H]1Cc2c(ccc3c2O[C@@H]2COc4cc(OC)c(OC)cc4[C@@H]2C3=O)O1 [rotenone, reference compound]
[3]
  effect on Vpr-induced NADH-dependent oxygen consumption: fully sensitive to rotenone

## cyclosporin A [CsA]
[4]
  protection against Vpr-induced inner MMP (in words): also inhibited the manifestations of inner MMP
[5]
  effect on binding of Vpr52-96 to purified mitochondria: not affected

## Vpr1-51: NH2-terminal moiety of Vpr
ANT proteoliposomes [6]
  permeabilization of ANT proteoliposomes: but not the NH2-terminal moiety of Vpr [Vpr1-51]
[7]
  effect on RC (in words): but not Vpr1-51

## Vpr: Vpr added extracellularly to intact cells; Fig. 6 A legend gives 1 μM Vpr52-96
COS cells; 1 μM Vpr52-96 (Fig. 6 A), 3 h, n = 3
  vehicle-microinjected cells with complete ΔΨm dissipation: 61 ± 8%

## C=C1[C@@H]2CC[C@H]3[C@]4(C)C[C@H](O[C@@H]5O[C@H](CO)[C@@H](OS(=O)(=O)O)[C@H](OS(=O)(=O)O)[C@H]5OC(=O)CC(C)C)C[C@@H](C(=O)O)[C@H]4CC[C@]3(C2)[C@H]1O [Atr, atractyloside, reference compound]
ANT [8]
  effect on ANT pore formation: cause ANT (which normally is a strictly specific ADP/ATP antiporter) to form a nonspecific pore

## Bcl-2: recombinant human Bcl-2 (amino acids 1–218)
[3]
  effect on Vpr-induced NADH-dependent oxygen consumption: inhibited the Vpr-mediated inner MMP to NADH
VDAC
  effect on permeabilization of VDAC-containing liposomes: inhibited by Bcl-2
COS cells; 10 μM recombinant human Bcl-2 microinjected, 1 μM Vpr52-96, 3 h
  inhibition of Vpr-induced ΔΨm loss in intact cells: ≥ 95%
COS cells; Bcl-2-injected (10 μM), 1 μM Vpr52-96, 3 h
  cells with ΔΨm reduction, inhibitor-injected: Less than 5%
[4]; Bcl-2 preincubation (0.8 μM), Fig. 6 D, E
  inhibition of Vpr-induced ΔΨm loss in purified mitochondria: ~70%
[4]
  protection against Vpr-induced inner MMP (in words): protect mitochondria against Vpr-induced MMP
ANT [9]; Vpr52-96 plus ANT plus Bcl-2 0.4:1:1 nM, Fig. 8 C
  effect on formation of Vpr52-96–induced channels in ANT-containing lipid bilayers: suppresses channel formation by the ANT–Vpr complex; also recorded: abolished the formation of Vpr52-96–induced channels
Isolated mitochondria; Bcl-2 preincubation
  inhibition of Vpr-induced matrix swelling: ~50%
Isolated mitochondria
  effect on Vpr52-96-induced matrix swelling (in words): strongly reduced the Vpr52-96–induced matrix swelling
[5]
  effect on binding of Vpr52-96 to purified mitochondria: failed to impair the binding of Vpr52-96 to purified mitochondria; also recorded: not affected
ANT proteoliposomes [10]
  effect on Vpr binding to ANT proteoliposomes: reduced
Vpr52-96–ANT interaction
  effect of Bcl-2 proteins on Vpr52-96 binding to soluble ANT: reduces the ANT–Vpr interaction; also recorded: reduced Vpr52-96 binding to soluble; also recorded: inhibits binding of Vpr52-96 to ANT

## Nc1ncnc2c1ncn2[C@@H]1O[C@H](COP(=O)(O)OP(=O)(O)O)[C@@H](O)[C@H]1O [ADP, reference compound]
[3]
  effect on Vpr-induced NADH-dependent oxygen consumption: strongly inhibited the Vpr-dependent, NADH-stimulated oxygen consumption

## FITC-labeled Vpr52-96: FITC-labeled Vpr52-96 (DTWAGVEAIIRILQQLLFIHFRIGCRHSRIGVTRQRRARNGASRS; also: FITC label, position not given here)
[5]; 0.5 μM FITC–Vpr52-96, Fig. 7 A
  binding of FITC-labeled Vpr52-96 to intact mitochondria: rapidly bound to intact mitochondria and then provoked ΔΨm loss

## HWWRAESDEARRCYNDPKCCDFVTNR [irrelevant control (Co.), reference compound]
ANT [1]
  sensorgram: increase of binding as a function of time: Only the sensorgram of the interaction with Vpr52-96 exhibits an increase of binding

## biotin–Vpr52-96[R73,80A]: mutated biotin–Vpr52-96[R73,80A], immobilized on biosensor chip (Biotin-DTWAGVEAIIRILQQLLFIHFAIGCRHSAIGVTRQRRARNGASRS)
ANT [1]
  binding affinity for ANT (in words): to a far lesser extent

## CO[C@H](C/C=C\C=C\CC/C=C/C[C@H](C)/C=C/C(=C\C(=O)O)CC(=O)O)/C(C)=C\C=C(/C)C(=O)O [BA, bongkrekic acid]
[4]
  protection against Vpr-induced inner MMP (in words): also inhibited the manifestations of inner MMP
[5]
  effect on binding of Vpr52-96 to purified mitochondria: partially reduced; also recorded: reduces the binding of Vpr to mitochondria to some extent
ANT proteoliposomes [10]
  effect on Vpr binding to ANT proteoliposomes: inhibited

## Bax: proapoptotic Bcl-2 family protein
VDAC
  effect on permeabilization of VDAC-containing liposomes: enhanced by Bax
ANT [8]
  effect on ANT pore formation: cause ANT (which normally is a strictly specific ADP/ATP antiporter) to form a nonspecific pore
ANT [9]; Vpr52-96 plus ANT plus Bax 0.4:1:0.3 nM, mean value
  conductance of Vpr52-96–ANT channels in presence of Bax: 245 ± 2 pS

## Vpr52-96[R73A,80A] (Biotin-DTWAGVEAIIRILQQLLFIHFAIGCRHSAIGVTRQRRARNGASRS)
ANT [1]
  sensorgram: increase of binding as a function of time: Only the sensorgram of the interaction with Vpr52-96 exhibits an increase of binding
Recombinant VDAC
  specific binding to VDAC: without any difference between Vpr52-96 and Vpr52-96[R73A, 80A] and without detectable saturation

## König's polyanion [PA10]
COS cells; 2 μM PA10 microinjected, 1 μM Vpr52-96, 3 h
  effect on Vpr action on intact cells (in words): also inhibited the effect of Vpr52-96 on intact cells
[4]
  protection against Vpr-induced inner MMP (in words): also inhibited the manifestations of inner MMP
[5]
  effect on binding of Vpr52-96 to purified mitochondria: completely abolished; also recorded: completely blocks the binding of Vpr52-96 to intact mitochondria
ANT [11]; 5 μM biotinylated Vpr52-96, 30 min RT, lysed after incubation
  effect on Vpr52-96-mediated purification of ANT, intact mitochondria: fully abolished
ANT [11]; mitochondria lysed before incubation with 5 μM biotinylated Vpr52-96
  effect on Vpr52-96-mediated purification of ANT, Triton-solubilized mitochondria: did not affect

— publication PMC2195906 (The Journal of Experimental Medicine, 2001)
